Assay results as given in ChEMBL document CHEMBL3286335, “Synthesis of 2,3,6-trideoxy sugar triazole hybrids as potential new broad spectrum antimicrobial agents” (Eur J Med Chem, 2014).
Values after ≈ are worked out from the molar mass of the structure shown.

Assays:
Format in all cases: functional
Staphylococcus aureus [1] = assay: Antimicrobial activity against Staphylococcus aureus ATCC 25923 after 24 hrs by microbroth dilution method; details: ATCC 25923, 24 h
Procedure, shortened: (§1)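 Broth microdilution per NCCLS guidelines. Bacteria in Mueller-Hinton broth; fungi in MOPS-buffered RPMI 1640. Test compounds at 50-0.36 µg/mL, standard drugs over 32-0.0018 µg/mL. Inoculum 1-5 × 10^3 cells/mL, 35 °C in a moist chamber. A492 read at 24 h for bacteria, 48 h for C. albicans, 72 h for A. fumigatus, C. neoformans and S. schenckii, 96 h for T. mentagrophytes. MIC taken as 90% growth inhibition relative to growth control.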

Staphylococcus aureus [2] = assay: Antimicrobial activity against methicillin-resistant Staphylococcus aureus after 24 hrs by microbroth dilution method
Procedure, shortened: (§2)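 Microbroth dilution in Mueller Hinton broth, following NCCLS guidelines. Test compounds were run at 50-0.36 µg/mL against an initial inoculum of 1-5 × 10^3 cells/mL. Plates were incubated in a moist chamber at 35 °C, and absorbance at 492 nm was read after 24 h. MIC was taken as 90% growth inhibition relative to the growth control.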

Klebsiella pneumoniae = assay: Antimicrobial activity against Klebsiella pneumoniae ATCC 27736 after 24 hrs by microbroth dilution method; details: ATCC 27736, 24 h; procedure, shortened: as §1
Escherichia coli = assay: Antimicrobial activity against Escherichia coli ATCC 9637 after 24 hrs by microbroth dilution method; details: ATCC 9637, 24 h; procedure, shortened: as §1
Pseudomonas aeruginosa = assay: Antimicrobial activity against Pseudomonas aeruginosa ATCC BAA-427 after 24 hrs by microbroth dilution method; details: ATCC BAA-427, 24 h; procedure, shortened: as §1
Staphylococcus aureus [3] = assay: Antimicrobial activity against vancomycin-resistant Staphylococcus aureus after 24 hrs by microbroth dilution method; procedure, shortened: as §2
Candida albicans = assay: Antimicrobial activity against Candida albicans after 48 hrs by microbroth dilution method; procedure, shortened: as §1
Aspergillus fumigatus = assay: Antimicrobial activity against Aspergillus fumigatus after 72 hrs by microbroth dilution method; procedure, shortened: as §1
Cryptococcus neoformans = assay: Antimicrobial activity against Cryptococcus neoformans after 72 hrs by microbroth dilution method; procedure, shortened: as §1
Sporothrix schenckii = assay: Antimicrobial activity against Sporothrix schenckii after 72 hrs by microbroth dilution method; procedure, shortened: as §1
[4] = system: Trichophyton mentagrophytes; assay: Antimicrobial activity against Trichophyton mentagrophytes after 96 hrs by microbroth dilution method; procedure, shortened: as §1

SMILES	MIC (Staphylococcus aureus [1]) [µg/mL]	MIC (Staphylococcus aureus [2]) [µg/mL]	MIC (Klebsiella pneumoniae) [µg/mL]	MIC (Escherichia coli) [µg/mL]	MIC (Pseudomonas aeruginosa) [µg/mL]	MIC (Staphylococcus aureus [3]) [µg/mL]	MIC (Candida albicans) [µg/mL]	MIC (Aspergillus fumigatus) [µg/mL]	MIC (Cryptococcus neoformans) [µg/mL]	MIC (Sporothrix schenckii) [µg/mL]	MIC [4] [µg/mL]
CCCCCCCCc1cn(C[C@H]2O[C@H](OCCC(C)C)C=C[C@@H]2O)nn1	> 50	> 50	> 50	> 50	> 50	> 50	> 50	> 50	25 (≈ 65.9 µM)	> 50	50 (≈ 132 µM)
CC(C)CO[C@@H]1C=CC(=O)[C@@H](Cn2cc(CCCCl)nn2)O1	12.5 (≈ 38.1 µM)	> 50	50 (≈ 153 µM)	> 50	> 50	> 50	50 (≈ 153 µM)	> 50	> 50	50 (≈ 153 µM)	> 50
CC(C)CCO[C@@H]1C=CC(=O)[C@@H](Cn2cc(CCCC=O)nn2)O1	> 50	> 50	50 (≈ 149 µM)	> 50	> 50	> 50	> 50	> 50	> 50	12.5 (≈ 37.3 µM)	25 (≈ 74.5 µM)
CC(C)CCO[C@@H]1C=CC(=O)[C@@H](Cn2cc(CCCCOC(=O)C(C)(C)C)nn2)O1	12.5 (≈ 29.7 µM)	> 50	12.5 (≈ 29.7 µM)	50 (≈ 119 µM)	50 (≈ 119 µM)	> 50	> 50	25 (≈ 59.3 µM)	50 (≈ 119 µM)	12.5 (≈ 29.7 µM)	25 (≈ 59.3 µM)
CC(C)CCO[C@@H]1C=CC(=O)[C@@H](Cn2cc(CCBr)nn2)O1	12.5 (≈ 33.6 µM)	> 50	50 (≈ 134 µM)	> 50	> 50	> 50	12.5 (≈ 33.6 µM)	50 (≈ 134 µM)	12.5 (≈ 33.6 µM)	25 (≈ 67.2 µM)	6.25 (≈ 16.8 µM)
CC(C)CCO[C@@H]1C=CC(=O)[C@@H](Cn2cc(-c3ccccn3)nn2)O1	6.25 (≈ 18.3 µM)	12.5 (≈ 36.5 µM)	6.25 (≈ 18.3 µM)	> 50	> 50	12.5 (≈ 36.5 µM)	> 50	> 50	> 50	25 (≈ 73 µM)	12.5 (≈ 36.5 µM)
CC(C)CCO[C@@H]1C=CC(=O)[C@@H](Cn2cc(C3CCCC3)nn2)O1	50 (≈ 150 µM)	> 50	50 (≈ 150 µM)	50 (≈ 150 µM)	50 (≈ 150 µM)	> 50	25 (≈ 75 µM)	50 (≈ 150 µM)	50 (≈ 150 µM)	50 (≈ 150 µM)	50 (≈ 150 µM)
CC(C)CCO[C@@H]1C=CC(=O)[C@@H](Cn2cc(C3CC3)nn2)O1	6.25 (≈ 20.5 µM)	> 50	> 50	> 50	> 50	> 50	12.5 (≈ 40.9 µM)	> 50	25 (≈ 81.9 µM)	12.5 (≈ 40.9 µM)	6.25 (≈ 20.5 µM)
CC(C)CCO[C@@H]1C=CC(=O)[C@@H](Cn2cc(CCCN3C(=O)c4ccccc4C3=O)nn2)O1	6.25 (≈ 13.8 µM)	25 (≈ 55.2 µM)	> 50	> 50	> 50	25 (≈ 55.2 µM)	25 (≈ 55.2 µM)	> 50	50 (≈ 110 µM)	50 (≈ 110 µM)	25 (≈ 55.2 µM)
CC(C)CCO[C@@H]1C=CC(=O)[C@@H](Cn2ccnn2)O1	25 (≈ 94.2 µM)	> 50	> 50	50 (≈ 188 µM)	> 50	> 50	50 (≈ 188 µM)	> 50	50 (≈ 188 µM)	> 50	> 50
